ChEMBL document CHEMBL1955832, “Facile synthesis, characterization and pharmacological activities of 3,6-disubstituted 1,2,4-triazolo[3,4-b][1,3,4]thiadiazoles and 5,6-dihydro-3,6-disubstituted-1,2,4-triazolo[3,4-b][1,3,4]thiadiazoles” (2012)
Values after ≈ are worked out from the molar mass of the structure shown. Active and inactive are the calls of the source. The calls are words filed in the database; no cut-off is given here.

Legend:
Aspergillus flavus [1] = assay: Antifungal activity against Aspergillus flavus NCIM 524 at MIC after 3 to 4 days; type: functional
Rattus norvegicus = assay: Antiinflammatory activity rat assessed as reduction of carrageenan-induced paw oedema at 100 mg/kg, po administered 30 mins before carrageenan challenge measured after 60 to 180 mins; type: functional, organism-based; design: dose 100 mg/kg
Outline: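 Rats randomly assigned, 100 mg/kg orally as suspension in 1% carboxymethyl cellulose, 30 min before carrageenan injected into right hind paw. Paw thickness measured with vernier callipers at 60, 120 and 180 min. Diclofenac reference; mean ± SEM, n = 6, vs vehicle control.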

Escherichia coli [2] = assay: Antibacterial activity against Escherichia coli ATTC 25922 at MIC after 3 to 4 days by disc diffusion method; type: functional
Outline: (§1)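 Agar well diffusion: seeded agar plates dried 1 h at 37 °C, wells punched and filled with test compound at MIC level in DMSO; DMSO solvent control. Plates in triplicate, kept at 37 °C for 3–4 days; zone of inhibition read.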

Pseudomonas aeruginosa [3] = assay: Antibacterial activity against Pseudomonas aeruginosa ATTC 27853 after 16 to 18 hrs by serial dilution method; type: functional
Outline: (§2)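 Serial drug dilutions in Mueller-Hinton broth adjusted to pH 5.0 with phosphate buffer, inoculated with standardized bacterial suspension, incubated 16–18 h at 37 °C; MIC taken as lowest concentration without conspicuous growth.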

Staphylococcus aureus [4] = assay: Antibacterial activity against Staphylococcus aureus ATTC 25923 after 16 to 18 hrs by serial dilution method; type: functional; outline: as §2
Mus musculus [5] = assay: Analgesic activity Wistar albino mouse assessed as tail withdrawal latency time at 100 mg/kg, po administered by intragastric tube after 120 mins (reference value: 1.363 +/- 0.1297 sec); type: functional
Staphylococcus aureus [6] = assay: Antibacterial activity against Staphylococcus aureus ATTC 25923 at MIC after 3 to 4 days by disc diffusion method; type: functional; outline: as §1
Aspergillus fumigatus [7] = assay: Antifungal activity against Aspergillus fumigatus NCIM 902 by serial plate dilution method; type: functional
Mus musculus [8] = assay: Analgesic activity Wistar albino mouse assessed as tail withdrawal latency time at 100 mg/kg, po administered by intragastric tube after 180 mins (reference value: 1.363 +/- 0.1297 sec); type: functional
Pseudomonas aeruginosa [9] = assay: Antibacterial activity against Pseudomonas aeruginosa ATTC 27853 at MIC after 3 to 4 days by disc diffusion method; type: functional; outline: as §1
Mus musculus [10] = assay: Analgesic activity Wistar albino mouse assessed as tail withdrawal latency time at 100 mg/kg, po administered by intragastric tube after 60 mins (reference value: 1.363 +/- 0.1297 sec); type: functional
Talaromyces marneffei [11] = assay: Antifungal activity against recultured Penicillium marneffei by serial plate dilution method; type: functional
Talaromyces marneffei [12] = assay: Antifungal activity against recultured Penicillium marneffei at MIC after 3 to 4 days; type: functional
Klebsiella pneumoniae [13] = assay: Antibacterial activity against recultured Klebsiella pneumoniae after 16 to 18 hrs by serial dilution method; type: functional; outline: as §2
[14] = system: Trichophyton mentagrophytes; assay: Antifungal activity against recultured Trichophyton mentagrophytes at MIC after 3 to 4 days; type: functional
Klebsiella pneumoniae [15] = assay: Antibacterial activity against recultured Klebsiella pneumoniae at MIC after 3 to 4 days by disc diffusion method; type: functional; outline: as §1
Aspergillus flavus [16] = assay: Antifungal activity against Aspergillus flavus NCIM 524 by serial plate dilution method; type: functional
Escherichia coli [17] = assay: Antibacterial activity against Escherichia coli ATTC 25922 after 16 to 18 hrs by serial dilution method; type: functional; outline: as §2
Aspergillus fumigatus [18] = assay: Antifungal activity against Aspergillus fumigatus NCIM 902 at MIC after 3 to 4 days; type: functional
[19] = system: Trichophyton mentagrophytes; assay: Antifungal activity against recultured Trichophyton mentagrophytes by serial plate dilution method; type: functional

Structure (SMILES) | diameter of the inhibition zone (DIZ) (Aspergillus flavus [1]) | Activity (Rattus norvegicus) | diameter of the inhibition zone (DIZ) (Escherichia coli [2]) | MIC (Pseudomonas aeruginosa [3]) | MIC (Staphylococcus aureus [4]) | Time (Mus musculus [5]) | diameter of the inhibition zone (DIZ) (Staphylococcus aureus [6]) | MIC (Aspergillus fumigatus [7]) | Time (Mus musculus [8]) | diameter of the inhibition zone (DIZ) (Pseudomonas aeruginosa [9]) | Time (Mus musculus [10]) | MIC (Talaromyces marneffei [11]) | diameter of the inhibition zone (DIZ) (Talaromyces marneffei [12]) | MIC (Klebsiella pneumoniae [13]) | diameter of the inhibition zone (DIZ) [14] | diameter of the inhibition zone (DIZ) (Klebsiella pneumoniae [15]) | MIC (Aspergillus flavus [16]) | MIC (Escherichia coli [17]) | diameter of the inhibition zone (DIZ) (Aspergillus fumigatus [18]) | MIC [19]
COc1ccc(Br)c(-c2nnc3n2NC(c2ccc(C)cc2)S3)c1 (centres undefined) | 16 mm | Active | 16 mm | 15.5 µM (≈ 6.25 µg/mL) | 31 µM (≈ 12.5 µg/mL) | 2.643 s | 11 mm | 15.5 µM (≈ 6.25 µg/mL) | 2.438 s | 16 mm | 2.403 s | 31 µM (≈ 12.5 µg/mL) | 11 mm | 15.5 µM (≈ 6.25 µg/mL) | 11 mm | 16 mm | 15.5 µM (≈ 6.25 µg/mL) | 15.5 µM (≈ 6.25 µg/mL) | 16 mm | 31 µM (≈ 12.5 µg/mL)
COc1ccc(-c2nn3c(-c4cc(OC)ccc4Br)nnc3s2)cc1 | 11 mm | Active | 16 mm | 15 µM (≈ 6.25 µg/mL) | 15 µM (≈ 6.25 µg/mL) | 2.674 s | 16 mm | 15 µM (≈ 6.25 µg/mL) | 2.44 s | 16 mm | 2.379 s | 29.9 µM (≈ 12.5 µg/mL) | 11 mm | 15 µM (≈ 6.25 µg/mL) | 16 mm | 16 mm | 29.9 µM (≈ 12.5 µg/mL) | 15 µM (≈ 6.25 µg/mL) | 16 mm | 15 µM (≈ 6.25 µg/mL)
COc1ccc(Br)c(-c2nnc3n2NC(c2ccc(-c4ccccc4)cc2)S3)c1 (centres undefined) | 16 mm | – | 11 mm | 26.9 µM (≈ 12.5 µg/mL) | 26.9 µM (≈ 12.5 µg/mL) | 2.067 s | 11 mm | 26.9 µM (≈ 12.5 µg/mL) | 2.455 s | 11 mm | 2.102 s | 26.9 µM (≈ 12.5 µg/mL) | 11 mm | 13.4 µM (≈ 6.25 µg/mL) | 11 mm | 16 mm | 13.4 µM (≈ 6.25 µg/mL) | 26.9 µM (≈ 12.5 µg/mL) | 11 mm | 26.9 µM (≈ 12.5 µg/mL)
CCC(C)n1ncn(-c2ccc(N3CCN(c4ccc(OCC5COC(Cn6cncn6)(c6ccc(Cl)cc6Cl)O5)cc4)CC3)cc2)c1=O (centres undefined) [ITRACONAZOLE] | 25 mm | – | – | – | – | – | – | 8.86 µM (≈ 6.25 µg/mL) | – | – | – | 2.21 µM (≈ 1.56 µg/mL) | 22 mm | – | 30 mm | – | 8.86 µM (≈ 6.25 µg/mL) | – | 23 mm | 8.86 µM (≈ 6.25 µg/mL)
CC(C)=CCN1CC[C@]2(C)c3cc(O)ccc3C[C@H]1[C@H]2C [(+)-PENTAZOCINE] | – | – | – | – | – | 6.863 s | – | – | 7.025 s | – | 7.075 s | – | – | – | – | – | – | – | – | –
COc1ccc(C2Nn3c(nnc3-c3cc(OC)ccc3Br)S2)c(OC)c1 (centres undefined) | 11 mm | Active | 16 mm | 13.9 µM (≈ 6.25 µg/mL) | 27.8 µM (≈ 12.5 µg/mL) | 2.642 s | 11 mm | 27.8 µM (≈ 12.5 µg/mL) | 2.492 s | 16 mm | 2.39 s | 13.9 µM (≈ 6.25 µg/mL) | 16 mm | 13.9 µM (≈ 6.25 µg/mL) | 11 mm | 16 mm | 27.8 µM (≈ 12.5 µg/mL) | 13.9 µM (≈ 6.25 µg/mL) | 11 mm | 27.8 µM (≈ 12.5 µg/mL)
COc1ccc(Br)c(-c2nnc3sc(-c4ccccc4)nn23)c1 | 11 mm | – | 11 mm | 32.3 µM (≈ 12.5 µg/mL) | 32.3 µM (≈ 12.5 µg/mL) | 2.125 s | 11 mm | 32.3 µM (≈ 12.5 µg/mL) | 2.5 s | 11 mm | 1.963 s | 16.1 µM (≈ 6.25 µg/mL) | 16 mm | 32.3 µM (≈ 12.5 µg/mL) | 11 mm | 11 mm | 32.3 µM (≈ 12.5 µg/mL) | 32.3 µM (≈ 12.5 µg/mL) | 11 mm | 32.3 µM (≈ 12.5 µg/mL)
